# High-throughput results as filed in PubChem.
# This is a sample that favours compounds with a hit; in the whole collection about 1.4% have one here.
# APJ antagonist = blocks the human apelin receptor APJ; CHO-K1 APJ beta-arrestin complementation, luminescence; AID 2521; inhibition, % at 20 µM; P35414; hit rate 0.32% among 330,000;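 active = inhibition above about 40% at 20 µM, limit read from the data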;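 also: cells challenged with 10 nM apelin-13 agonist together with compound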
# A3G deaminase = APOBEC3G (human) deaminase inhibition | AID 493012 | recombinant A3G, ssDNA deamination FAM/TAMRA fluorescence | Q9HC16 | inhibition, % at 20 µM | hit rate 0.28% among 330,000;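 active = inhibition of at least 40% at 20 µM, with no more than 30% in the related APOBEC3A deaminase screen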
# Target sequence (Q9HC16 whole entry, looked up): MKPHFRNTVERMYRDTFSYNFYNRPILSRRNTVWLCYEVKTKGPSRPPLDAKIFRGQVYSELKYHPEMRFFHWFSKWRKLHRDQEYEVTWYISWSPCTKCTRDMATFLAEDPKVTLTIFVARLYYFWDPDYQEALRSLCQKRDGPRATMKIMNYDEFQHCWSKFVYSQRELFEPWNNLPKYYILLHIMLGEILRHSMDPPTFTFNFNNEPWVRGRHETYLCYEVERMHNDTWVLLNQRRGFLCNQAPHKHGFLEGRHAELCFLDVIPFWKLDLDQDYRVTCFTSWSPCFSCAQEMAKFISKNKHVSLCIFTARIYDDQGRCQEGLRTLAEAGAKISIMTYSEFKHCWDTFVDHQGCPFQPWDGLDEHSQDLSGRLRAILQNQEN
# APJ agonist = activates the human apelin receptor APJ. CHO-K1 APJ PathHunter beta-arrestin, luminescence; 0% DMSO wells, 100% apelin. activation, % at 20 µM. P35414. hit rate 0.11% among 330,000;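 active = activation more than six SD over the plate average, tested at 20 µM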
#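 Assay system – PathHunter CHO-K1 APJ (AGTRL-1) beta-arrestin reporter cells · Compound – one dose, 20 µM compound, 1% DMSO · Timing – compound 90 min 25 °C, reagent 1 h · Measured by – luminescence from split beta-galactosidase complementation, Galacton Star/Emerald II substrate · Measure – beta-arrestin recruitment to APJ as agonist activity, luminescent signal · Benchmarks – DMSO vs Apelin-13 10 nM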
# APOBEC3A inh = human APOBEC3A DNA deaminase inhibition; P31941; recombinant A3A, FAM/TAMRA ssDNA deamination fluorescence; inhibition, % at 20 µM; hit rate 0.41% among 330,000;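 active = at least 40% inhibition at 20 µM here, with at most 30% in a related deaminase screen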
# CXCR6 block = inhibitors of human CXCR6 receptor. hit rate 0.36% among 360,000. O00574. AID 602244. CHO-K1 PathHunter CXCR6 beta-arrestin, luminescence. inhibition, % at 20 µM; in the data active = inhibition above about 34%, passing the limit was not always enough;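 also: antagonist mode with CXCL16 agonist at 10 nM final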
# CCR6 antagonist = blocks CCL20-driven beta-arrestin recruitment at human CCR6 | inhibition, % at 20 µM | AID 493098 | P51684 | hit rate 0.49% among 340,000 | CHO-K1 CCR6 PathHunter beta-arrestin, luminescence, CCL20-stimulated;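 active = compounds whose inhibition of the agonist-driven luminescence signal at 20 µM reaches about 50%, limit read from the data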;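 also: cells stimulated with CCL20 at 14 nM final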
# A3G conf = APOBEC3G (human) deaminase inhibition, confirmed; shares compounds with A3G deaminase; recombinant A3G ssDNA deaminase, UDG/FAM-TAMRA fluorescence; inhibition, % at 20 µM; hit rate 72% among 890; AID 493152;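 active = inhibition reaching a set limit in any replicate at 20 µM, the limit being 80% of the first screen's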
# UDG ctr A3G = counter-screen for APOBEC3G inhibitors: E. coli UDG; shares compounds with A3G deaminase; UDG counterscreen, FAM/TAMRA oligo fluorescence; inhibition, % at 20 µM; 710 tested, under 10 active; AID 504715;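 active = compounds giving 40% or more inhibition at 20 µM in any one of the three replicates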;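 also: inhibitors lower the FAM signal released by uracil excision and alkaline cleavage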
# Target sequence (P12295 whole entry, looked up): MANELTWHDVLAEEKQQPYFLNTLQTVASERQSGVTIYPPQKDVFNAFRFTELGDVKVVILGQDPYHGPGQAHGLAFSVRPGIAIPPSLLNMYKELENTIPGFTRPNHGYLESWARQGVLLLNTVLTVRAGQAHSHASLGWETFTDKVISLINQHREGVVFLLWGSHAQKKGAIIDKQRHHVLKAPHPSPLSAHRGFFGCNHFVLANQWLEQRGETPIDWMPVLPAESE
# Numbers stand for hits; i = inactive; nt = not tested or not shown.
SMILES,APJ antagonist,A3G deaminase,APJ agonist,APOBEC3A inh,CXCR6 block,CCR6 antagonist,A3G conf,UDG ctr A3G
Cc1cc(C)nc(N2CCC(C(=O)Nc3ccc(Oc4ccccc4)cc3)CC2)n1,i,i,i,i,i,i,nt,nt
Cc1ccc(/C=N/NC(=O)c2ccc(Br)o2)s1,i,59.3,i,i,i,i,i,i
CCn1c(-c2cccc(Cl)c2)n[nH]c1=S,i,47,i,i,i,i,77,i
CN(C)c1ccc(/C=N/n2c(-c3cccnc3)n[nH]c2=S)cc1,i,45.0,i,i,i,i,82.6,i
COCCCNC(=S)N(CCCO)Cc1cc2cc3c(cc2[nH]c1=O)OCCO3,i,i,i,i,i,i,nt,nt
CC(=O)c1c(C)[nH]c(C(=O)OCC(=O)Nc2ccc(C)cc2[N+](=O)[O-])c1C,i,i,i,i,i,i,nt,nt
O=C(N/N=C/c1ccccc1O)NC12CC3CC(CC(C3)C1)C2,i,i,i,i,i,i,nt,nt
FC(F)Oc1ccc(/C=N/n2c(Cc3ccc(Br)cc3)n[nH]c2=S)cc1,i,47.8,i,i,i,i,42.3,i
COCCCNC(=S)N(CCCO)Cc1cc2cc3c(cc2[nH]c1=O)OCO3,i,48.2,i,i,i,i,i,i
O=c1[nH]c(SCc2ccccc2[N+](=O)[O-])nc2nc[nH]c12,i,61,i,i,i,i,i,i
COc1ccccc1CNc1nc2cc(-c3ccsc3)sc2c(=O)n1C,nt,nt,nt,nt,i,nt,nt,nt
c1ccc2c(-c3cccc4nccn34)cncc2c1,nt,nt,nt,nt,i,nt,nt,nt
S=C(Nc1ccc(Br)cc1Cl)NN1CCOCC1,i,61,i,i,i,i,i,nt
CCOC(=O)c1[nH]cc(-c2ccccc2)c1N1CCOCC1,i,62,i,i,i,i,41,i
O=C1CN(C(=O)CSc2nc(-c3ccccc3)cs2)c2ccccc2N1,i,i,i,i,i,i,nt,nt
COC(=O)c1sc(NC(=O)c2cc(-c3ccccc3)nc3ccccc23)c(C#N)c1C,i,63.6,i,i,i,i,57.7,i
Clc1ccccc1-c1nnc2sc(-c3ccc4c(c3)OCO4)nn12,i,53.1,i,i,i,i,39.5,i
S=c1[nH]nc(Cc2cccs2)n1-c1ccccc1,i,56.5,i,i,i,i,58.9,i
CC(CCC(=O)NN)C1CCC2C3CCC4CC(O)CCC4(C)C3CCC12C (stereo unspecified),nt,nt,nt,nt,i,i,nt,nt
CS(=O)(=O)Nc1ccc(F)cc1,nt,nt,nt,nt,i,nt,nt,nt
C[C@@H]1CN([C@H](C)CO)C(=O)c2c(c3ccccc3n2C)-c2ccccc2CO[C@@H]1CN(C)C(=O)Nc1ccc2c(c1)OCO2,nt,nt,nt,nt,i,nt,nt,nt
COc1ccc(C(O)(c2ccccc2OC)C(CN2CCOCC2)c2ccccc2)cc1 (stereo unspecified),i,i,i,i,i,i,nt,nt
CCCCCC(=O)N(O)C1CC(=O)N(c2ccccc2)C1=O (stereo unspecified),i,42,i,i,i,i,43,i
COC(=O)c1ccc(/C=N/Nc2nc(-c3ccccc3)cs2)cc1,i,i,i,i,i,i,nt,nt
CC1=NN(C(N)=S)C(=O)C1N=Nc1ccc(O)cc1 (stereo unspecified),i,i,i,i,i,i,nt,nt
SMILES,APJ antagonist,A3G deaminase,APJ agonist,APOBEC3A inh,CXCR6 block,CCR6 antagonist,A3G conf,UDG ctr A3G
S=c1[nH]nc(-c2ccco2)n1-c1ccc(Br)cc1,i,42,i,i,i,i,69,i
CNc1n[nH]c(=S)s1,i,66.6,i,i,i,i,76.4,i
COC(=O)c1ccc(/C=N/Nc2nc(-c3ccc(C)cc3)cs2)cc1,i,44.6,i,i,i,i,i,nt
COc1ccc2ccccc2c1CNC(C)CCc1ccccc1 (stereo unspecified),i,i,i,i,i,i,nt,nt
COc1ccc(CC(=O)NNC(=S)NC(=O)c2cccnc2)cc1,i,i,i,i,i,i,nt,nt
O=C1NC(=O)c2c(Br)c(Br)c(Br)c(Br)c21,nt,nt,nt,nt,i,i,nt,nt
O=C(CN(CC(=O)N1CCOCC1)S(=O)(=O)c1ccc(Br)s1)N1CCOCC1,i,46.3,i,i,i,i,58.3,i
O=C(O)c1cccc(-n2sc3ccccc3c2=O)c1,i,83,i,i,i,i,91,i
CC(C)(C)C(=O)Nc1ccc(Sc2ccc([N+](=O)[O-])cc2)cc1,i,i,i,i,i,i,nt,nt
N/C(=N\OC(=O)CCCc1ccccc1)c1cccc([N+](=O)[O-])c1,i,i,i,i,i,i,nt,nt
CCN(CC)C(=O)Cn1cc(C(=O)C(=O)Nc2ccc3c(c2)OCO3)c2ccccc21,nt,nt,nt,nt,i,nt,nt,nt
Cc1ccc(N2C(=O)[C@@H]3C(c4cccnc4)=NO[C@@H]3C2=O)cc1,i,57,i,i,i,i,i,i
CN(C)CCN1CCN(C2CN(Cc3cn(Cc4ccccc4C(F)(F)F)nn3)S(=O)(=O)C2)CC1 (stereo unspecified),nt,nt,nt,nt,i,nt,nt,nt
O=C(CN1CCN(c2ccc(O)cc2)CC1)Nc1ccc2c(c1)OCCO2,i,62,i,i,i,i,i,nt
Cc1ccc(NC(=O)c2ccc3c(SCC(=O)O)c4c(nc3c2)CCCC4)c(Br)c1,i,i,i,i,i,i,nt,nt
C=CCn1c(-c2cccc(OC)c2)n[nH]c1=S,i,51,i,i,i,i,i,nt
Cc1cc(Br)cn2c(Cc3ccsc3)c(-c3ccc(Cl)cc3)nc12,nt,nt,nt,nt,i,nt,nt,nt
O=C(COC(=O)c1ccc(O)cc1)Nc1cccc(S(=O)(=O)NC2=NCCCCC2)c1,i,i,i,i,i,i,nt,nt
O=C(Cc1cccs1)Nc1nc2c(ccc3ccccc32)s1,i,i,i,i,i,i,nt,nt
CC1(c2ccc(Cl)cc2)NC(=O)N(CC(=O)Nc2ccc(F)cc2)C1=O (stereo unspecified),i,i,i,i,i,i,nt,nt
CCOC(=O)c1c(NC(=O)c2ccccc2Br)sc2c1CCc1ccccc1-2,i,46,i,i,i,i,33,i
O=C1C2C3C=CC(CO)(O3)C2C(=O)N1c1ccccc1-c1ccccc1 (stereo unspecified),i,59.7,i,i,57.0,101.5,68.9,i
O=[N+]([O-])c1ccc2c(c1)[nH]c(=S)n2-c1ccccc1,i,41.0,i,i,i,i,54.2,i
O=C(Cc1ccccc1)NNC(=S)NC(=O)c1cccnc1,i,43.4,i,i,i,i,i,i
S=C(NNC(=S)Nc1ccc(Cl)cc1)NNc1ccccc1,nt,nt,nt,nt,i,nt,nt,nt
CCOc1ccc(Nc2nc3cc(S(=O)(=O)N(CC)CC)ccc3o2)cc1,i,50,i,i,i,i,62,i
Cc1ccc(C2=NOC(=O)/C2=C\c2ccc(C)o2)cc1,i,i,i,i,i,i,nt,nt
